Measurements taken from ChEMBL document CHEMBL3392957, “The discovery of 1,2,3,9b-tetrahydro-5H-imidazo[2,1-a]isoindol-5-ones as a new class of respiratory syncytial virus (RSV) fusion inhibitors. Part 1” (Bioorg Med Chem Lett, 2015).
Converted amounts (≈) assume the structure as drawn.

Tests used:
[1] = tested on: Respiratory syncytial virus; assay: Antiviral activity against Respiratory syncytial virus A2 infected in human Hep2 cells assessed as inhibition of virus-induced cytopathicity after 5 days by MTT assay; format: functional, organism-based; conditions: A2, HEp-2, 120 h
How it was run: (§1)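 HEp2 cells (1.0 × 10⁴/well) infected at low moi (e.g. RSV A2 at moi 0.01) and added to serially diluted compound; 5 days at 37 °C, 5% CO₂. CPE read by MTT (1 mg/ml, 2 h, 37 °C), isopropanol, absorbance 540 nm; EC₅₀ by non-linear regression. SD given where n > 2.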

[2] = Cytotoxicity against human Hep2 cells after 5 days by MTT assay; format: cell-based, HEp-2
How it was run: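 Uninfected HEp2 cells (1.0 × 10⁴/well) with serially diluted compound, 5 days at 37 °C in 5% CO₂; viability by MTT (1 mg/ml, 2 h), isopropanol, absorbance 540 nm; CC₅₀ by non-linear regression.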

[3] = tested on: Respiratory syncytial virus; assay: Antiviral activity against Respiratory syncytial virus A2 infected in human Hep2 cells assessed as inhibition of virus-induced cytopathicity after 5 days by MTT assay relative to alpha-1-acid glycoprotein; format: functional, HEp-2
How it was run: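 RSV A2 CPE assay in HEp2 cells (moi 0.01, 5 days, 37 °C, MTT read-out at 540 nm) run with alpha-1-acid glycoprotein at 1.5 mg/mL; result expressed as fold shift in EC₅₀ versus the assay without AAG.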

[4] = Oral bioavailability in Sprague-Dawley rat at 19 mg/kg as suspension with hydroxypropylmethylcellulose; format: ADME, organism-based; conditions: in vivo
How it was run: (§2)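 Male Sprague-Dawley rats, n = 2, given a single oral dose. Plasma pharmacokinetics were analysed for Cmax (µM), terminal half-life (hr) and oral bioavailability F (%). The oral bioavailability estimate draws on a separate intravenous arm, also with n = 2 rats.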

[5] = Elimination half life in Sprague-Dawley rat at 2.0 mg/kg, iv in 0.1 M capsitol and 10 to 12.5 % DMSO; conditions: in vivo, read-out: beta t1/2
[6] = Plasma protein binding in rat; format: ADME, cell-free; conditions: read-out: PPB (converted)
[7] = Kinetic solubility of the compound at pH 6.5 by nephelometry; format: physicochemical; conditions: buffer, read-out: Kinetic_solubility
How it was run: (§3)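 Kinetic solubility by nephelometry, at pH 2 and pH 6.5; reported as a range in μg/mL.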

[8] = Lipophilicity, log D of the compound in octanol saturated mobile phase at pH 7.4 by chromatographic method; format: physicochemical
How it was run: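 Effective logD determined chromatographically on a SUPELCOSIL LC-ABZ column with octanol-saturated mobile phase, pH 7.4.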

[9] = tested on: Respiratory syncytial virus; assay: Antiviral activity against wild-type Respiratory syncytial virus A Long infected in human Hep2 cells assessed as inhibition of virus-induced cytopathicity after 5 days by MTT assay; format: functional, organism-based; conditions: HEp-2, 120 h; how it was run: as §1
[10] = Total clearance in Sprague-Dawley rat at 2.0 mg/kg, iv in 0.1 M capsitol and 10 to 12.5 % DMSO; conditions: in vivo
[11] = Kinetic solubility of the compound at pH 2 by nephelometry; format: physicochemical; conditions: buffer, read-out: Kinetic_solubility; how it was run: as §3
[12] = Cmax in Sprague-Dawley rat at 19 mg/kg, po as suspension with hydroxypropylmethylcellulose; format: ADME, organism-based; set-up: dose 19 mg/kg, route oral; conditions: in vivo; how it was run: as §2
[13] = Apparent volume of distribution in Sprague-Dawley rat at 2.0 mg/kg, iv in 0.1 M capsitol and 10 to 12.5 % DMSO; conditions: in vivo, read-out: Vz
[14] = tested on: Respiratory syncytial virus; assay: Antiviral activity against Respiratory syncytial virus B1 infected in human Hep2 cells assessed as inhibition of virus-induced cytopathicity after 5 days by MTT assay; format: functional, organism-based; conditions: B1, HEp-2, 120 h; how it was run: as §1
[15] = Elimination half life in Sprague-Dawley rat at 19 mg/kg, po as suspension with hydroxypropylmethylcellulose; format: ADME, organism-based; set-up: dose 19 mg/kg, route oral; conditions: in vivo, read-out: beta t1/2; how it was run: as §2
[16] = tested on: Respiratory syncytial virus; assay: Selectivity ratio of EC50 for Respiratory syncytial virus A Long harboring F protein D489Y mutant infected in human Hep2 cells to EC50 for wild-type Respiratory syncytial virus A Long infected in human Hep2 cells

SMILES | EC50 [1] | CC50 at 120 h [2] | further results
O=C(Cc1ccc(F)cc1)N1CCN2C(=O)c3ccccc3C12c1ccc(Cl)cc1 (racemic) | 0.97 µM | > 20 µM | –
O=C1c2ccccc2C2(c3ccc(Cl)cc3)NCCN12 (racemic) | > 20 µM | > 70 µM | –
O=C(c1ccc(F)cc1)N1CCN2C(=O)c3cccnc3C12c1ccc(Cl)cc1 (racemic) | 1.2 µM | > 20 µM | –
N#CCOc1ccc(C23c4ccccc4C(=O)N2CCN3C(=O)c2ccc(F)cc2)cc1 (racemic) | 0.24 µM | > 17 µM | –
O=C(c1ccc(F)cc1)N1CCN2C(=O)c3ccccc3C12c1ccccc1 (racemic) | 1.1 µM | > 20 µM | –
N#CCOc1cccc(C23c4ccccc4C(=O)N2CCN3C(=O)c2ccc(F)cc2)c1 (racemic) | 3.4 µM | > 17 µM | –
N#CCC(=O)N1CCN2C(=O)c3ccccc3C12c1ccc(Cl)cc1 (racemic) | 4.5 µM | > 21 µM | –
CC(=O)N1CCN2C(=O)c3ccccc3C12c1ccc(Cl)cc1 (racemic) | 1.2 µM | > 20 µM | –
CC(=O)COc1ccc(C23c4ccccc4C(=O)N2CCN3C(=O)c2ccc(F)cc2)cc1 (racemic) | 0.86 µM | > 16 µM | –
O=C(c1ccc(F)cc1)N1CCN2C(=O)c3ccccc3C12c1cccc(Cl)c1 (racemic) | 0.19 µM | > 18 µM | –
O=C(c1ccc(F)cc1)N1CCN2C(=O)c3ccncc3C12c1ccc(Cl)cc1 (racemic) | 0.23 µM | > 49 µM | fold change (FC) [3]: <10; bioavailability [4]: 28%; half-life [5]: > 24 h; fraction unbound [6]: 0.27; solubility kinetic [7]: 12.5 µg/mL (≈ 30.6 µM); chromatographic logD [8]: 2.8; EC50 [9]: 0.22 µM; clearance [10]: 2.7 mL/min/kg; solubility kinetic [11]: 25 µg/mL (≈ 61.3 µM); Cmax [12]: 6.3 µM; Vd [13]: 6 L/kg; EC50 [14]: 0.68 µM; half-life [15]: > 24 h
O=C(c1ccccc1)N1CCN2C(=O)c3ccccc3C12c1ccc(Cl)cc1 (racemic) | 0.45 µM | > 20 µM | –
O=C1c2ccccc2C2(c3ccc(Cl)cc3)N1CCN2C(=O)C1CC1 (racemic) | 4.9 µM | > 21 µM | –
O=C(c1ccc(F)cc1)N1CCN2C(=O)c3ccccc3C12c1ccc(F)cc1 (racemic) | 0.71 µM | > 20 µM | –
Cc1ccc(C(=O)N2CCN3C(=O)c4ccccc4C23c2ccc(Cl)cc2)cc1 (racemic) | 5.8 µM | 17 µM | –
O=C(c1ccc(Cl)cc1)N1CCN2C(=O)c3ccccc3C12c1ccc(Cl)cc1 (racemic) | 3.7 µM | 17 µM | –
O=c1n(Cc2nc3ccccc3n2CCCCO)c2cnccc2n1C1CC1 | – | – | Ratio EC50 [16]: 380
COc1ccc(C(=O)N2CCN3C(=O)c4ccccc4C23c2ccc(Cl)cc2)cc1 (racemic) | > 20 µM | 16 µM | –
O=C(c1ccc(F)cc1)N1CCN2C(=O)c3ccccc3C12c1ccc(OCC2CC2)cc1 (racemic) | 0.079 µM | > 20 µM | –
O=C(c1ccc(F)cc1)N1CCN2C(=O)c3ccccc3C12 (racemic) | > 20 µM | > 20 µM | –
COCCOc1cccc(C23c4ccccc4C(=O)N2CCN3C(=O)c2ccc(F)cc2)c1 (racemic) | > 16 µM | > 16 µM | –
O=C(c1cccc(Cl)n1)N1CCN2C(=O)c3ccccc3C12c1ccc(Cl)cc1 (racemic) | 0.47 µM | > 17 µM | –
O=C1c2ccccc2C2(c3ccc(Cl)cc3)N(Cc3ccc(F)cc3)CCN12 (racemic) | > 20 µM | 16 µM | –
O=C(c1ccc(F)cc1)N1CCN2C(=O)c3nccnc3C12c1ccc(Cl)cc1 (racemic) | > 18 µM | > 18 µM | –
O=C(NCc1ccccc1)N1CCN2C(=O)c3ccccc3C12c1ccc(Cl)cc1 (racemic) | 0.73 µM | > 20 µM | –
CC(C)CC(=O)N1CCN2C(=O)c3ccccc3C12c1ccc(Cl)cc1 (racemic) | 0.74 µM | > 20 µM | –
O=C(c1ccc(OC(F)(F)F)cc1)N1CCN2C(=O)c3ccccc3C12c1ccc(Cl)cc1 (racemic) | > 20 µM | 5.7 µM | –

SMILES | EC50 [1] | CC50 at 120 h [2] | further results
CCCOc1ccc(C23c4ccccc4C(=O)N2CCN3C(=O)c2ccc(F)cc2)cc1 (racemic) | 0.63 µM | > 20 µM | –
O=C(c1ccc(C(F)(F)F)cc1)N1CCN2C(=O)c3ccccc3C12c1ccc(Cl)cc1 (racemic) | > 20 µM | 17 µM | –
Cc1ccc(C23c4ccccc4C(=O)N2CCN3C(=O)c2ccc(F)cc2)cc1 (racemic) | 0.18 µM | > 20 µM | –
CC(C)c1ccc(C23c4ccccc4C(=O)N2CCN3C(=O)c2ccc(F)cc2)cc1 (racemic) | 1.2 µM | > 20 µM | –
O=C(c1ccco1)N1CCN2C(=O)c3ccccc3C12c1ccc(Cl)cc1 (racemic) | 0.26 µM | 12 µM | –
O=C(CC1CCCCC1)N1CCN2C(=O)c3ccccc3C12c1ccc(Cl)cc1 (racemic) | 4.5 µM | 14 µM | –
CCOc1ccc(C23c4ccccc4C(=O)N2CCN3C(=O)c2ccc(F)cc2)cc1 (racemic) | 0.2 µM | > 20 µM | –
COc1ccc(NC(=O)N2CCN3C(=O)c4ccccc4C23c2ccc(Cl)cc2)cc1 (racemic) | 1.6 µM | > 20 µM | –
O=C(c1ccc(F)cc1)N1CCN2C(=O)c3ccccc3C12c1cccnc1 (racemic) | 10 µM | > 20 µM | –
O=C(c1ccc(F)cc1)N1CCN2C(=O)c3ncccc3C12c1ccc(Cl)cc1 (racemic) | 0.88 µM | > 20 µM | –
O=C(Nc1ccccc1)N1CCN2C(=O)c3ccccc3C12c1ccc(Cl)cc1 (racemic) | 7.1 µM | > 20 µM | –
COCC(=O)N1CCN2C(=O)c3ccccc3C12c1ccc(Cl)cc1 (racemic) | 2.7 µM | > 21 µM | –
COc1ccc(C23c4ccccc4C(=O)N2CCN3C(=O)c2ccc(F)cc2)cc1 (racemic) | 0.53 µM | > 20 µM | –
CC(C)Oc1ccc(C23c4ccccc4C(=O)N2CCN3C(=O)c2ccc(F)cc2)cc1 (racemic) | 1.1 µM | > 20 µM | –
O=C(c1ccc(F)cc1)N1CCN2C(=O)c3ccccc3C12c1ccc(O)cc1 (racemic) | 11 µM | > 20 µM | –
O=C1c2ccccc2C2(c3ccc(Cl)cc3)N1CCN2c1ccccc1 (racemic) | > 20 µM | > 20 µM | –
CCCc1ccc(C23c4ccccc4C(=O)N2CCN3C(=O)c2ccc(F)cc2)cc1 (racemic) | 0.27 µM | 18 µM | –
O=C(c1ccc(F)cc1)N1CCN2C(=O)c3ccccc3C12c1ccccn1 (racemic) | > 20 µM | > 20 µM | –
Cc1nnnn1/N=C/c1ccc(O)c(C(c2ccc(O)cc2)c2cc(/C=N/n3nnnc3C)ccc2O)c1 | – | – | Ratio EC50 [16]: >1400
O=C(c1ccc(F)cc1)N1CCN2C(=O)c3cnccc3C12c1ccc(Cl)cc1 (racemic) | 2.7 µM | > 18 µM | –
COCCOc1ccc(C23c4ccccc4C(=O)N2CCN3C(=O)c2ccc(F)cc2)cc1 (racemic) | 0.25 µM | > 16 µM | –
COC(=O)COc1ccc(C23c4ccccc4C(=O)N2CCN3C(=O)c2ccc(F)cc2)cc1 (racemic) | 3.3 µM | > 16 µM | –
NC(=O)COc1ccc(C23c4ccccc4C(=O)N2CCN3C(=O)c2ccc(F)cc2)cc1 (racemic) | 1 µM | 11 µM | –
O=C(c1ccc(F)cc1)N1CCN2C(=O)c3ccccc3C12c1ccc(C(F)(F)F)cc1 (racemic) | 0.51 µM | > 20 µM | –
CCC(=O)N1CCN2C(=O)c3ccccc3C12c1ccc(Cl)cc1 (racemic) | 1 µM | > 20 µM | –
CCc1ccc(C23c4ccccc4C(=O)N2CCN3C(=O)c2ccc(F)cc2)cc1 (racemic) | 0.21 µM | > 18 µM | –
O=C(NCc1ccc(F)cc1)N1CCN2C(=O)c3ccccc3C12c1ccc(Cl)cc1 (racemic) | 0.6 µM | 10 µM | –
